Data as given in ChEMBL document CHEMBL2069213, “Synthesis and evaluation of small libraries of triazolylmethoxy chalcones, flavanones and 2-aminopyrimidines as inhibitors of mycobacterial FAS-II and PknG” (Bioorg Med Chem, 2012).
Converted amounts (≈) assume the structure as drawn. The source made the active and inactive calls. No cut-off for these calls is given here.

Key:
[1] = molecular target: Serine/threonine-protein kinase PknG (Mycobacterium tuberculosis) (UniProt P9WI73); experiment: Inhibition of Mycobacterium tuberculosis recombinant PKnG expressed in Escherichia coli BL21 (DE3) cells using myelin basic protein substrate at 25 uM by luciferase activity based ADP-Glo-luminescent kinase assay
How it was run: (§1)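 6-His-PknG from M. tuberculosis genomic DNA cloned into pTriEx4, expressed in E. coli with 0.8 mM IPTG 4 h at 37 °C, purified by Ni2+-NTA then size exclusion. Compounds dissolved in DMSO; assayed with myelin basic protein substrate; ADP formed measured by ADP-Glo luminescence; AX20017 positive control; dose-response series.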

[2] = molecular target: Serine/threonine-protein kinase PknG (Mycobacterium tuberculosis) (UniProt P9WI73); experiment: Inhibition of Mycobacterium tuberculosis recombinant PKnG expressed in Escherichia coli BL21 (DE3) cells using myelin basic protein substrate at 3.125 uM by luciferase activity based ADP-Glo-luminescent kinase assay; how it was run: as §1
[3] = molecular target: Serine/threonine-protein kinase PknG (Mycobacterium tuberculosis) (UniProt P9WI73); experiment: Inhibition of Mycobacterium tuberculosis recombinant PKnG expressed in Escherichia coli BL21 (DE3) cells using myelin basic protein substrate at 6.25 uM by luciferase activity based ADP-Glo-luminescent kinase assay; how it was run: as §1
[4] = molecular target: Serine/threonine-protein kinase PknG (Mycobacterium tuberculosis) (UniProt P9WI73); experiment: Inhibition of Mycobacterium tuberculosis recombinant PKnG expressed in Escherichia coli BL21 (DE3) cells using myelin basic protein substrate at 100 uM by luciferase activity based ADP-Glo-luminescent kinase assay; how it was run: as §1
[5] = molecular target: Serine/threonine-protein kinase PknG (Mycobacterium tuberculosis) (UniProt P9WI73); experiment: Inhibition of Mycobacterium tuberculosis recombinant PKnG expressed in Escherichia coli BL21 (DE3) cells using myelin basic protein substrate at 50 uM by luciferase activity based ADP-Glo-luminescent kinase assay; how it was run: as §1
[6] = molecular target: Serine/threonine-protein kinase PknG (Mycobacterium tuberculosis) (UniProt P9WI73); experiment: Inhibition of Mycobacterium tuberculosis recombinant PKnG expressed in Escherichia coli BL21 (DE3) cells using myelin basic protein substrate at 12.5 uM by luciferase activity based ADP-Glo-luminescent kinase assay; how it was run: as §1
[7] = system: Mycobacterium tuberculosis; experiment: Growth inhibition of Mycobacterium tuberculosis H37Rv; type: functional
Mycolicibacterium aurum [8] = experiment: Inhibition of FAS2 in recombinant Mycobacterium aurum expressing hsp60 promoter in fusion Escherichia coli lacZ gene assessed as increase in beta-galactosidase activity at 100 uM incubated for 12 hrs by lacZ reporter gene assay
Mycolicibacterium aurum [9] = experiment: Inhibition of FAS2 in recombinant Mycobacterium aurum expressing Mycobacterium tuberculosis H37Rv kas operon in fusion Escherichia coli lacZ gene assessed as increase in beta-galactosidase activity at 50 uM incubated for 12 hrs by lacZ reporter gene assay
How it was run: (§2)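 Cells washed, sonicated in PBS pH 7.2; equal Bradford-quantified protein incubated with ONPG (4 mg/ml) 30 min at 37 °C, stopped with Na2CO3, read at 410 nm. Triplicates, experiment repeated twice; isoniazid positive control.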

[10] = Toxicity against macrophages incubated for 48 hrs by resazurin dye reduction assay; type: cell-based, Macrophage
How it was run: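 Macrophages from subconfluent monolayers seeded ~1 × 10^6 cells/well in RPMI-1640; compounds 100 to 12.5 µM, 48 h at 37 °C, 5% CO2; resazurin added for 4 h, fluorescence 535/590 nm read against untreated wells as % viability; CC50 taken from viability-versus-concentration plot; triplicates.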

Mycolicibacterium aurum [11] = experiment: Growth inhibition of Mycobacterium aurum expressing Mycobacterium tuberculosis H37Rv kas operon in fusion Escherichia coli lacZ gene at 100 uM incubated for 12 hrs; type: functional; conditions: read-out: GI
Mycolicibacterium aurum [12] = experiment: Inhibition of FAS2 in recombinant Mycobacterium aurum expressing Mycobacterium tuberculosis H37Rv kas operon in fusion Escherichia coli lacZ gene assessed as increase in beta-galactosidase activity at 100 uM incubated for 12 hrs by lacZ reporter gene assay; how it was run: as §2
Mycolicibacterium aurum [13] = experiment: Inhibition of FAS2 in recombinant Mycobacterium aurum expressing hsp60 promoter in fusion Escherichia coli lacZ gene assessed as increase in beta-galactosidase activity at 50 uM incubated for 12 hrs by lacZ reporter gene assay
Mycolicibacterium aurum [14] = experiment: Growth inhibition of Mycobacterium aurum expressing Mycobacterium tuberculosis H37Rv kas operon in fusion Escherichia coli lacZ gene at 50 uM incubated for 12 hrs; type: functional; conditions: read-out: GI

Chain of Serine/threonine-protein kinase PknG (Mycobacterium tuberculosis) (P9WI73 whole entry): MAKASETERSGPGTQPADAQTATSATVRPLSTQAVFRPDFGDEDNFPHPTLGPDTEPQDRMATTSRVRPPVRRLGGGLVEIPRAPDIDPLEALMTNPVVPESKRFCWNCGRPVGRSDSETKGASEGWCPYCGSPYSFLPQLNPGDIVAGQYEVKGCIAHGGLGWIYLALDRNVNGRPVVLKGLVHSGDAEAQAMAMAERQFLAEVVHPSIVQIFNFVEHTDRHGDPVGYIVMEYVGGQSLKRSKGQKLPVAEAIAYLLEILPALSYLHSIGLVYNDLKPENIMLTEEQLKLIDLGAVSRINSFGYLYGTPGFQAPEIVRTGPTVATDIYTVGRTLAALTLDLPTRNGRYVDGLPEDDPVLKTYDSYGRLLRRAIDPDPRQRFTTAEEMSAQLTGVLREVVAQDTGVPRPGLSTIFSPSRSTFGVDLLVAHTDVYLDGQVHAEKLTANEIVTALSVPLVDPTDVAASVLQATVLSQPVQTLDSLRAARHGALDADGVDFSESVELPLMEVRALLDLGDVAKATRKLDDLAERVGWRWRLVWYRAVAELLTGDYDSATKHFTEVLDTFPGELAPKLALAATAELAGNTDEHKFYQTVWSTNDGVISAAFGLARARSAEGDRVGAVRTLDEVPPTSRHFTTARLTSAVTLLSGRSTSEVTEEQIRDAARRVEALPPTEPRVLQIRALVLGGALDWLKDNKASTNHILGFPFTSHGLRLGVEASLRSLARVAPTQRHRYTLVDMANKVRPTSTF

Structure (SMILES)	inhibition [1] [%]	inhibition [2] [%]	inhibition [3] [%]	inhibition [4] [%]	inhibition [5] [%]	inhibition [6] [%]	MIC [7] [µg/mL]	inhibition (Mycolicibacterium aurum [8])	inhibition (Mycolicibacterium aurum [9])	CC50 at 48 h [10] [µM]	inhibition of growth at 100 µM (Mycolicibacterium aurum [11]) [%]	inhibition (Mycolicibacterium aurum [12])	inhibition (Mycolicibacterium aurum [13])	inhibition of growth at 50 µM (Mycolicibacterium aurum [14]) [%]
CCCCCCn1cc(COc2ccc(-c3cc(-c4ccccc4)nc(N)n3)c(O)c2)nn1	0	0	0	23	13	0	50 (≈ 112 µM)	–	–	–	–	–	–	–
CCCCCCn1cc(COc2ccc3c(c2)OC(c2ccc(Br)cc2)CC3=O)nn1 (centres undefined)	–	–	–	–	–	–	–	inactive	Active	20.3	75.1	Active	inactive	68.9
O=C(/C=C/c1c(F)cccc1Cl)c1ccc(OCc2cn(Cc3ccc(Br)cc3)nn2)cc1O	–	–	–	–	–	–	–	inactive	Active	65.8	83	Active	inactive	53.1
CCCCCCn1cc(COc2ccc3c(c2)OC(c2ccc(OC)cc2)CC3=O)nn1 (centres undefined)	–	–	–	–	–	–	–	inactive	Active	57.5	65.7	Active	inactive	55.9
CC(C)c1ccc(C2CC(=O)c3ccc(OCc4cn(Cc5ccccc5)nn4)cc3O2)cc1 (centres undefined)	–	–	–	–	–	–	–	inactive	Active	23.8	79.3	Active	inactive	54.7
CCCCCCn1cc(COc2ccc(C(=O)/C=C/c3c(F)cccc3Cl)c(O)c2)nn1	–	–	–	–	–	–	–	inactive	Active	> 100	79.1	Active	inactive	71.6
O=C(/C=C/c1ccccc1)c1ccc(OCc2cn(Cc3ccc(Br)cc3)nn2)cc1O	–	–	–	–	–	–	–	inactive	Active	71.7	85.3	Active	inactive	53.8
